In brackets after ≈: the same amount, converted by molar mass.
What was measured:
Assay type in all cases: functional
[1] = system: Mycobacteroides abscessus; test: Antimicrobial activity against Mycobacterium abscessus isolate MC879-2 at day 9 preincubated with 0.1 ug/ml erythromycin for 3 days by broth microdilution method
[2] = system: Mycobacteroides abscessus; test: Antimicrobial activity against Mycobacterium abscessus isolate MC720 at day 14 preincubated with 0.1 ug/ml erythromycin for 3 days by broth microdilution method
How it was run: (§1)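 Clarithromycin MIC by broth microdilution following CLSI guidelines. Before testing, organisms were preincubated for 3 days in medium alone or in clarithromycin or erythromycin (0.01–1 μg/ml), long enough for at least two generations judged by turbidity increase. MICs were read on day 3 and again on extended incubation out to day 14.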

[3] = system: Mycobacteroides abscessus; test: Antimicrobial activity against Mycobacterium abscessus isolate MC720 at day 3 preincubated with 0.1 ug/ml for 3 days by broth microdilution method; how it was run: as §1
[4] = system: Mycobacteroides abscessus; test: Antimicrobial activity against Mycobacterium abscessus isolate MC958 at day 3 by broth microdilution method; settings: isolate MC958, 72 h
How it was run: (§2)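 Clarithromycin MIC by broth microdilution following CLSI guidelines. Organisms were preincubated […], for 3 days before the assay. This allowed at least two generations, judged by the rise in turbidity. The MIC was read at the stated day, with incubation extended from day 3 to as long as 14 days.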

[5] = system: Mycobacteroides abscessus; test: Antimicrobial activity against Mycobacterium abscessus isolate MAB30 at day 9 preincubated with 0.1 ug/ml for 3 days by broth microdilution method
How it was run: (§3)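 Clarithromycin MIC by CLSI-conforming broth microdilution. Before testing, cultures were preincubated for 3 days, either in medium alone or in clarithromycin or erythromycin (tested range 0.01–1 μg/ml). Preincubation ran for at least two generations, judged by turbidity increase. Plates were read on day 3 and on extended incubation at days 5 to 14.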

[6] = system: Mycolicibacterium smegmatis; test: Antimicrobial activity against Mycobacterium smegmatis transformed with erm allele Mycobacterium abscessus isolate MC1082 preincubated with 2 ug/ml erythromycin for 20 to 24 hrs by broth microdilution method
[7] = system: Mycobacteroides abscessus; test: Antimicrobial activity against Mycobacterium abscessus isolate MC720 at day 7 by broth microdilution method; settings: isolate MC720, 168 h
How it was run: (§4)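 Clinical M. abscessus isolates were preincubated for 3 days, either in medium alone or in clarithromycin or erythromycin at 0.01 to 1 μg/ml, allowing at least two generations of growth judged by turbidity. The clarithromycin MIC was then determined by CLSI-conforming broth microdilution, with plates read on day 3 and on extended incubation (days 5 to 14).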

[8] = system: Mycobacteroides abscessus; test: Antimicrobial activity against Mycobacterium abscessus isolate MC720 at day 5 by broth microdilution method; settings: isolate MC720, 120 h; how it was run: as §1
[9] = system: Mycobacteroides abscessus; test: Antimicrobial activity against Mycobacterium abscessus isolate MAB30 at day 3 preincubated with 0.1 ug/ml erythromycin for 3 days by broth microdilution method; how it was run: as §3
[10] = system: Mycobacteroides abscessus; test: Antimicrobial activity against Mycobacterium abscessus isolate MC720 at day 14 by broth microdilution method; settings: isolate MC720, 336 h; how it was run: as §1
[11] = system: Mycobacteroides abscessus; test: Antimicrobial activity against Mycobacterium abscessus isolate MC1448 at day 3 preincubated with 0.1 ug/ml for 3 days by broth microdilution method; how it was run: as §1
[12] = system: Mycobacteroides abscessus; test: Antimicrobial activity against Mycobacterium abscessus isolate MC958 at day 14 by broth microdilution method; settings: isolate MC958, 336 h; how it was run: as §2
[13] = system: Mycobacteroides abscessus; test: Antimicrobial activity against Mycobacterium abscessus isolate MC720 at day 3 preincubated with 0.1 ug/ml erythromycin for 3 days by broth microdilution method; how it was run: as §1
[14] = system: Mycobacteroides abscessus; test: Antimicrobial activity against Mycobacterium abscessus isolate MC1028 at day 14 preincubated with 0.1 ug/ml erythromycin for 3 days by broth microdilution method; how it was run: as §3
[15] = system: Mycobacteroides abscessus; test: Antimicrobial activity against Mycobacterium abscessus isolate MC723 at day 14 preincubated with 0.1 ug/ml erythromycin for 3 days by broth microdilution method; how it was run: as §1
[16] = system: Mycobacteroides abscessus; test: Antimicrobial activity against Mycobacterium abscessus isolate MC879 at day 9 preincubated with 0.1 ug/ml erythromycin for 3 days by broth microdilution method
How it was run: (§5)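 To test inducible resistance, cultures were preincubated for 3 days in clarithromycin or erythromycin, within 0.01–1 μg/ml. The period was set so cultures passed at least two generations, judged by turbidity increase. Clarithromycin MIC was then determined by CLSI-conforming broth microdilution and read on the stated day, from day 3 up to 14.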

[17] = system: Mycobacteroides abscessus; test: Antimicrobial activity against Mycobacterium abscessus isolate MC719 at day 7 preincubated with 0.1 ug/ml for 3 days by broth microdilution method; how it was run: as §1
[18] = system: Mycobacteroides abscessus; test: Antimicrobial activity against Mycobacterium abscessus isolate MAB30 at day 9 preincubated with 0.1 ug/ml erythromycin for 3 days by broth microdilution method; how it was run: as §3
[19] = system: Mycobacteroides abscessus; test: Antimicrobial activity against Mycobacterium abscessus isolate MC724 at day 14 by broth microdilution method; settings: isolate MC724, 336 h; how it was run: as §1
[20] = system: Mycobacteroides abscessus; test: Antimicrobial activity against Mycobacterium abscessus isolate MC1448 at day 7 by broth microdilution method; settings: isolate MC1448, 168 h; how it was run: as §1
[21] = system: Mycobacteroides abscessus; test: Antimicrobial activity against Mycobacterium abscessus isolate MC1082 at day 7 preincubated with 0.1 ug/ml erythromycin for 3 days by broth microdilution method; how it was run: as §3
[22] = system: Mycobacteroides abscessus; test: Antimicrobial activity against Mycobacterium abscessus isolate MC724 at day 9 by broth microdilution method; settings: isolate MC724, 216 h; how it was run: as §2
[23] = system: Mycobacteroides abscessus; test: Antimicrobial activity against Mycobacterium abscessus isolate MC723 at day 9 preincubated with 0.1 ug/ml for 3 days by broth microdilution method; how it was run: as §1
[24] = system: Mycobacteroides abscessus; test: Antimicrobial activity against Mycobacterium abscessus isolate MC723 at day 14 preincubated with 0.1 ug/ml for 3 days by broth microdilution method; how it was run: as §1
[25] = system: Mycolicibacterium smegmatis; test: Antimicrobial activity against Mycobacterium smegmatis transformed with erm allele Mycobacterium abscessus isolate MC879 preincubated with 2 ug/ml erythromycin for 20 to 24 hrs by broth microdilution method
[26] = system: Mycobacteroides abscessus; test: Antimicrobial activity against Mycobacterium abscessus isolate MC1448 at day 9 preincubated with 0.1 ug/ml for 3 days by broth microdilution method; how it was run: as §1
[27] = system: Mycobacteroides abscessus; test: Antimicrobial activity against Mycobacterium abscessus isolate MC1448 at day 14 preincubated with 0.1 ug/ml for 3 days by broth microdilution method; how it was run: as §3
[28] = system: Mycobacteroides abscessus; test: Antimicrobial activity against Mycobacterium abscessus isolate MC958 on day 4 by broth microdilution method; settings: isolate MC958, 96 h
[29] = system: Mycobacteroides abscessus; test: Antimicrobial activity against Mycobacterium abscessus isolate MC879 at day 14 preincubated with 0.1 ug/ml for 3 days by broth microdilution method; how it was run: as §5
[30] = system: Mycobacteroides abscessus; test: Antimicrobial activity against Mycobacterium abscessus isolate MC1448 at day 3 preincubated with 0.1 ug/ml erythromycin for 3 days by broth microdilution method; how it was run: as §1
[31] = system: Mycobacteroides abscessus; test: Antimicrobial activity against Mycobacterium abscessus isolate MC958 at day 5 preincubated with 0.1 ug/ml erythromycin for 3 days by broth microdilution method; how it was run: as §4
[32] = system: Mycobacteroides abscessus; test: Antimicrobial activity against Mycobacterium abscessus isolate MC719 at day 9 by broth microdilution method; settings: isolate MC719, 216 h; how it was run: as §1
[33] = system: Mycobacteroides abscessus; test: Antimicrobial activity against Mycobacterium abscessus isolate MC879 at day 3 preincubated with 0.1 ug/ml erythromycin for 3 days by broth microdilution method; how it was run: as §5
[34] = system: Mycobacteroides abscessus; test: Antimicrobial activity against Mycobacterium abscessus isolate MC1028 at day 7 preincubated with 0.1 ug/ml erythromycin for 3 days by broth microdilution method; how it was run: as §3
[35] = system: Mycobacteroides abscessus; test: Antimicrobial activity against Mycobacterium abscessus isolate MC879 at day 5 by broth microdilution method; settings: isolate MC879, 120 h; how it was run: as §2

Question: For `CC[C@H]1OC(=O)[C@H](C)[C@@H](O[C@H]2C[C@@](C)(OC)[C@@H](O)[C@H](C)O2)[C@H](C)[C@@H](O[C@@H]2O[C@H](C)C[C@H](N(C)C)[C@H]2O)[C@](C)(OC)C[C@@H](C)C(=O)[C@H](C)[C@@H](O)[C@]1(C)O` [CLARITHROMYCIN], which MIC [1] is on record?
Answer: > 32 µg/mL

Question: And the MIC [2]?
Answer: > 32 µg/mL

Question: What about the MIC [3] of the same compound?
Answer: ≤ 0.5 µg/mL

Question: And the MIC [4]?
Answer: ≤ 0.5 µg/mL

Question: What about the MIC [5] of the same compound?
Answer: ≤ 0.5 µg/mL

Question: And the MIC [6]?
Answer: ≤ 0.5 µg/mL

Question: And the MIC [7]?
Answer: 8 µg/mL (≈ 10.7 µM)

Question: And the MIC [8]?
Answer: 1 µg/mL (≈ 1.34 µM)

Question: What about the MIC [9] of the same compound?
Answer: ≤ 0.5 µg/mL

Question: What about the MIC [10] of the same compound?
Answer: > 32 µg/mL

Question: What about the MIC [11] of the same compound?
Answer: > 32 µg/mL

Question: What about the MIC [12] of the same compound?
Answer: > 32 µg/mL

Question: What about the MIC [13] of the same compound?
Answer: ≤ 0.5 µg/mL

Question: What about the MIC [14] of the same compound?
Answer: ≤ 0.5 µg/mL

Question: And the MIC [15]?
Answer: > 32 µg/mL

Question: What about the MIC [16] of the same compound?
Answer: > 32 µg/mL

Question: What about the MIC [17] of the same compound?
Answer: > 32 µg/mL

Question: What about the MIC [18] of the same compound?
Answer: ≤ 0.5 µg/mL

Question: What about the MIC [19] of the same compound?
Answer: > 32 µg/mL

Question: What about the MIC [20] of the same compound?
Answer: > 32 µg/mL

Question: And the MIC [21]?
Answer: ≤ 0.5 µg/mL

Question: And the MIC [22]?
Answer: > 32 µg/mL

Question: And the MIC [23]?
Answer: > 32 µg/mL

Question: And the MIC [24]?
Answer: > 32 µg/mL

Question: And the MIC [25]?
Answer: 16 µg/mL

Question: What about the MIC [26] of the same compound?
Answer: > 32 µg/mL

Question: What about the MIC [27] of the same compound?
Answer: > 32 µg/mL

Question: And the MIC [28]?
Answer: ≤ 2 µg/mL

Question: And the MIC [29]?
Answer: > 32 µg/mL

Question: And the MIC [30]?
Answer: > 32 µg/mL

Question: What about the MIC [31] of the same compound?
Answer: 4 µg/mL

Question: And the MIC [32]?
Answer: > 32 µg/mL

Question: What about the MIC [33] of the same compound?
Answer: ≤ 0.5 µg/mL

Question: And the MIC [34]?
Answer: ≤ 0.5 µg/mL

Question: What about the MIC [35] of the same compound?
Answer: 1 µg/mL (≈ 1.34 µM)

— ChEMBL document CHEMBL1649139, “A novel gene, erm(41), confers inducible macrolide resistance to clinical isolates of Mycobacterium abscessus but is absent from Mycobacterium chelonae” (2009)
